Reference: PMC8048584 (Chemmedchem, 2021)

Target: human DDR1 (Homo sapiens, UniProt Q08345)
Assay: Off-chip Mobility Shift Assay
Format: biochemical
Outline: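 Carried out by a contract kinase profiling service, with details in the Supporting Information. IC50 (50 % inhibition) was read from semi-logarithmic dose-response plots of the test compound. Each value is the mean of duplicate samples.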

human DDR1, sequence (Q08345 19-913): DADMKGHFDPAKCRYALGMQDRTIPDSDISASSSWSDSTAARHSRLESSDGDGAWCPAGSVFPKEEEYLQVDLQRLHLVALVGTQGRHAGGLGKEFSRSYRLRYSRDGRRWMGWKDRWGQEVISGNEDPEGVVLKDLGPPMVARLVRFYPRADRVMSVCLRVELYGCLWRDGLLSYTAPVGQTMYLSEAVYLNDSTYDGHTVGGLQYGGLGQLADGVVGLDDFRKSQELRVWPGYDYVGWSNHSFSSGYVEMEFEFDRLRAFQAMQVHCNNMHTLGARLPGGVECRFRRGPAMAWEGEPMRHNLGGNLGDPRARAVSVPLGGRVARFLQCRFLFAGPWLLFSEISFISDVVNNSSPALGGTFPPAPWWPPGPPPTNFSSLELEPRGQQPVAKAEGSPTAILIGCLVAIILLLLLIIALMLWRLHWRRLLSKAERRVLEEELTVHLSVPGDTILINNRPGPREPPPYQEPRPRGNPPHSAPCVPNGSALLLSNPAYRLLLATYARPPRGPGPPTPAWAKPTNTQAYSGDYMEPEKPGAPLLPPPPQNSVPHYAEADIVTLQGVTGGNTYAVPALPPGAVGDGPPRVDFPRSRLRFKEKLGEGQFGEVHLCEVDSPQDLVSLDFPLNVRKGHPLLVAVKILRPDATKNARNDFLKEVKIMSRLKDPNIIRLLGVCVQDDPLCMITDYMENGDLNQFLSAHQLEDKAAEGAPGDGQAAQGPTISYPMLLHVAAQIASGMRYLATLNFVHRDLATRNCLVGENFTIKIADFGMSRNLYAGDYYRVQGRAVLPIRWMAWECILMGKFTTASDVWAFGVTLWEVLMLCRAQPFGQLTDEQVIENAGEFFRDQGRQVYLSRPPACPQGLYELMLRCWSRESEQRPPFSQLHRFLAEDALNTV

- IC50: 92.5 nM
Structure (SMILES): O=C(Nc1ccc(Cl)c(COc2cccnc2)c1)c1cccc(C(F)(F)F)c1 [Compound 3, N‐(4‐chloro‐3‐((pyridin‐3‐yloxy)methyl)phenyl)‐3‐(trifluoromethyl)benzamide]
